Rows were chosen to be rich in hits. Some 4.8% of all compounds tested hit in one or more screens of this group.
Jurkat NFkB inh = lowers PMA/ionomycin-induced NF-kB signal in Jurkat cells; PMA/ionomycin-induced NF-kB luciferase reporter, luminescence; inhibition, % at 4 µM; actives 0.53% (n = 330,000); in the data active = inhibition above about 50%
T cruzi inh = blocks replication of Trypanosoma cruzi; actives 1.4% (n = 300,000); inhibition, % (test concentration not listed); AID 1885; T. cruzi beta-gal in NIH3T3, luminescence, 90 h;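 active = mean inhibition across valid replicates above about 55%, limit read from the data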;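 also: signal also drops with host cell toxicity which is not excluded here; 0% = plate median of DMSO wells and 100% = zero luminescence signal; higher percent means less beta-gal luminescence so fewer parasites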
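Read-out: Parasite load inhibition, % | Test system: Mouse NIH/3T3 fibroblasts infected with β-gal-expressing T. cruzi Tulahuen C4 | Amount: 5,000 cells/well | Medium: DMEM, 2% fetal bovine serum | Signal: GalScreen β-gal luminescence, detergent lysis, 60 min | Timing: 3 h attach, ≥90 h co-culture | Also added: Tulahuen C4 trypomastigotes, 5000/well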
HSF1 inh = HSF1 inhibition. NIH3T3-HGL HSE-luciferase, MG132-induced, luminescence 8 h; active compounds read low. AID 2098. activity change, negative = inhibition, % at 7.5 µM (by protocol). actives 0.77% (n = 300,000);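 active = more than half of replicate wells show activity change below -50%, luminescence cut by over half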;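 also: luciferase reports HSF-1 transcriptional activity via heat shock element; 0% = median of DMSO wells and -100% = zero luminescence signal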
697 NFkB inh = lowers PMA/ionomycin-induced NF-kB signal in 697 B cells; 697 B-cell NF-kB luciferase reporter, 16 h; inhibition, % at 4 µM; actives 0.33% (n = 330,000); AID 435022; in the data active = inhibition above about 35%
GPR7 antag = antagonists of human GPR7 (neuropeptides B/W receptor 1). GPR7-expressing cells, fluorescence antagonist assay. P48145. actives 1.1% (n = 290,000). AID 1861. inhibition, % at 4.4 µM; in the data active = inhibition above about 16%, passing the limit was not always enough;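 also: cells stimulated with the agonist NPW; 0% = agonist with vehicle and 100% = vehicle without agonist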
Target sequence (P48145 whole entry, looked up): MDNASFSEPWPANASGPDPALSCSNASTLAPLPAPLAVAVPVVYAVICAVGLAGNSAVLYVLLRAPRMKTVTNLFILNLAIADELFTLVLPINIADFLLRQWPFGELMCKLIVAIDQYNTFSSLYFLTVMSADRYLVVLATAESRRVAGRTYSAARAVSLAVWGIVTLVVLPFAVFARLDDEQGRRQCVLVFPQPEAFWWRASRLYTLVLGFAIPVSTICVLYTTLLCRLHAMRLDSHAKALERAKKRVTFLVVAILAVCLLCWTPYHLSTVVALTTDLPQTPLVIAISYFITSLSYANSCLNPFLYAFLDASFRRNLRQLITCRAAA
HSF-1 act = increases HSF-1 driven luciferase reporter signal. NIH3T3-HGL HSF-1 luciferase reporter, MG132, 8 h; 100% = twice DMSO control signal. activation, % at 9 µM. actives 1.7% (n = 300,000);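 active = mean replicate activation of at least 50% with a set share of replicates each reaching 50%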;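 also: 0% = median of the neutral control wells and 100% = twice that signal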
* hit, by the source's call; . = no result given.

SMILES | Jurkat NFkB inh | T cruzi inh | HSF1 inh | 697 NFkB inh | GPR7 antag | HSF-1 act
NC(N)=Nc1nc(-c2ccccc2)c2ccccc2n1 | 39 | 81* | -6 | -8 | 2 | -5
CC(=O)Nc1nc2c(s1)CCc1ccccc1-2 | -9 | -4 | 6 | 18 | -12 | 11
Cc1cc(NC(=O)CSc2nc3c(cc2C#N)CCC3)no1 | -141 | 4 | 55 | -141 | -12 | 84*
COc1ccc(C(C)=O)cc1COC(=O)c1ccc(C)c(S(=O)(=O)N2CCOCC2)c1 | 12 | . | . | -17 | . | .
Cc1ccc(NC(=O)c2oc3ccccc3c2C)nc1 | -122 | 4 | 35 | -120 | -9 | 56*
CC1CC(=O)N(CC(=O)Nc2ccc(Br)cc2)c2ccccc2S1(=O)=O (stereo not given) | 8 | 15 | 11 | -20 | 15 | 17
Cc1cccc(C)c1NC(=O)CN(C)C(=O)c1cccc(S(=O)(=O)N2CCN(c3ccc(F)cc3)CC2)c1 | 17 | 18 | 3 | -22 | . | -4
O=C(Nc1ccc(S(=O)(=O)NC2=NCCCCC2)cc1)c1cccs1 | -7 | . | . | -7 | . | .
CCOc1ccc(NS(=O)(=O)c2coc(C(N)=O)c2)cc1 | 3 | -6 | -9 | -3 | -9 | 5
CCCCCCCCCC(=O)N/N=C(\C)c1cccnc1 | -11 | 62* | -4 | -26 | -6 | 15
CSc1ccccc1NC(=O)CN(C)CC(=O)Nc1c(F)cccc1F | 5 | -10 | -9 | 4 | -1 | -4
Cc1cc(C)c(OCCCCN(C)C)c(Br)c1 | 0 | 70* | -3 | -10 | -10 | -11
COc1cc(/C=N\Nc2nc3ccccc3[nH]2)cc(OC)c1OC | 18 | 35 | 346 | -7 | -1 | 437*
O=C(CN1CCOCC1)Nc1ccc(-c2nc3ccccc3[nH]2)cc1 | -36 | 0 | 30 | -23 | -6 | 56*
CCOC(=O)c1cc2[nH]c3ccccc3c2[n+](-c2ccc([N+](=O)[O-])cc2)c1N | -14 | 47 | -5 | -47 | 0 | -1
O=C(CCCN1C(=O)/C(=C\c2ccccc2)SC1=S)Nc1ccc(C(=O)O)cc1 | -11 | 10 | -6 | 19 | 4 | -2
O=C(N/N=C/c1ccc(N2CCOCC2)cc1)C1COc2ccccc2O1 (stereo not given) | 0 | -10 | -4 | 22 | -6 | 6
COc1ccc(-c2c[n+]3c(n2-c2ccccc2)SCC3)cc1 | 39 | 61* | -4 | 18 | -6 | 1
CCOc1cc(/C=C2/SC(=S)NC2=O)ccc1OC(=O)c1ccco1 | 6 | -6 | 2 | 7 | -1 | -9
O=C(Nc1cccc(C(=O)O)c1)/C(=C\c1ccc2c(c1)OCO2)NC(=O)c1ccccc1Cl | 7 | -14 | -16 | 5 | -10 | -13
CCC(=O)c1ccc(OCC(=O)OCC(=O)NC2CCCCCCC2)cc1 | 6 | -8 | -3 | -16 | 14 | 0
COc1ccc(C2SCC(=O)N2Cc2ccccc2)cc1 (stereo not given) | -4 | 4 | -5 | -1 | -6 | 7
CCOC(=O)CN1C(=N)N(c2nc(NC(C)C)nc(NC(C)C)n2)CC1=O | -7 | 2 | 18 | -13 | 1 | 48
COc1ccc(OC)c(Nc2nc(N(C)c3ccccc3)nc(N)c2[N+](=O)[O-])c1 | -5 | 69* | 2 | -1 | -20 | -8
COc1ccc(OC)c(NC(=O)CN2C(=O)C(=O)N(Cc3ccccc3)C2=O)c1 | 5 | . | . | -11 | . | .
SMILES | Jurkat NFkB inh | T cruzi inh | HSF1 inh | 697 NFkB inh | GPR7 antag | HSF-1 act
Cc1ccc(NC(=O)N2CCC(c3ccccc3)C2)cc1C (stereo not given) | -120 | 3 | 38 | -143 | 4 | 62*
O=C(Nc1ccccc1)c1cccc(S(=O)(=O)Oc2ccc([N+](=O)[O-])cc2)c1 | 21 | -9 | 5 | 10 | 26* | 7
Cc1noc(C)c1COc1ccccc1C(=O)NC(C)c1ccc(Cl)cc1 (stereo not given) | 4 | . | . | 11 | . | .
COc1ccc(NC(=O)C#Cc2ccccc2)cc1OC | 24 | 14 | 13 | 11 | 3 | 26
Cc1cc(Oc2ccc3ccccc3c2)nc(SCC(=O)c2ccccc2)n1 | -5 | 8 | -11 | -16 | 32* | 8
COc1ccc(S(=O)(=O)NCC(c2cccnc2)N2CCN(c3ccccc3)CC2)cc1C (stereo not given) | 6 | 63* | 7 | 5 | -4 | 4
c1ccc(CNc2ccccn2)cc1 | -9 | -7 | 1 | -9 | -17 | 9
COc1ccc(NC(=O)c2c(F)cccc2Cl)cc1S(=O)(=O)N1CCOCC1 | -3 | . | . | -6 | . | .
CC(=O)N1CSCC1C(=O)NNS(=O)(=O)c1cccc(C(F)(F)F)c1 (stereo not given) | 5 | -18 | 19 | 19 | -1 | 75*
COc1cc(/C=C(\C#N)c2nc3ccccc3[nH]2)ccc1Oc1ccc([N+](=O)[O-])cn1 | 10 | 62* | 28 | 4 | 6 | 62*
COc1cc(F)ccc1S(=O)(=O)NCc1cccnc1 | 4 | -5 | -6 | -14 | 2 | 1
CSc1cccc(CNC(=O)C2CCC(=O)N(CC3CCCCC3)C2)c1 (stereo not given) | -10 | -2 | -3 | -22 | 2 | -19
CCOC(=O)Cn1nnnc1C(C(C)C)N(Cc1cc2c(C)cc(C)cc2[nH]c1=O)C1CCCC1 (stereo not given) | 9 | 23 | 86 | 12 | -9 | 123*
Cc1ccccc1C(=O)NC(=S)Nc1ccccc1[N+](=O)[O-] | -9 | 31 | 10 | -16 | -9 | 58*
Cc1ccc(N(C(=O)Cc2c[nH]c3ccccc23)C(C(=O)NC2CCCCC2)c2ccco2)cc1 (stereo not given) | -5 | 38 | 1 | 10 | -17 | 15
Cc1ccc(NC(=O)c2sc3ncn(CC(=O)N4CCOCC4)c(=O)c3c2C)c(Br)c1 | -6 | 1 | 36 | -24 | -12 | 78*
CCN(CC)c1ccc(/C=N/NC(=O)C(O)(c2ccccc2)c2ccccc2)o1 | 5 | 7 | 164 | 3 | -3 | 281*
Nc1cc(=O)[nH]c2ncnn12 | . | . | -5 | . | . | -5
O=C(NCc1cccnc1)c1ccc([N+](=O)[O-])o1 | -7 | 74* | 29 | 1 | 2 | 70*
Cc1ccc(S(=O)(=O)Cc2ccc(C(=O)NC3CCCCCC3)o2)cc1 | 5 | 1 | 2 | -16 | 3 | -1
Cc1nnc(N/N=C/c2ccco2)n1N | 9 | -3 | 42 | 18 | -8 | 56*
CCOc1ccc(-n2c(C)cc(C(=O)CCl)c2C)cc1 | -4 | 86* | 12 | 7 | -5 | 3
Cc1ccc(NC(=O)C(=O)NCC2CCCN2S(=O)(=O)c2cccs2)cc1C (stereo not given) | -1 | 16 | 2 | -6 | . | -1
